Compound activity deposited in PubChem by Broad Institute.
RAD54 branch – inhibitors of human RAD54 branch migration. Q92698. RAD54 Holliday junction branch migration, FAM/BHQ fluorescence. inhibition, % at 10.4 µM. 360,000 compounds, 0.14% hits. AID 602329;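 active = mean normalized replicate activity at least 40 and at least half of replicates scoring 40 or more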;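 also: inhibitors cause a drop in the FAM fluorescence signal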
FN deposition inh – fibronectin deposition inhibition. AH1F fibroblasts, Alexa488-fibronectin deposition fluorescence, overnight. 350,000 compounds, 0.086% hits. inhibition, % at 12.6 µM;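 active = mean inhibition across replicates of 30% or more, regardless of how many single replicates reach that level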
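Schedule: 1 h cell adhesion before compound, then overnight fibronectin incubation; test system: AH1F fibroblast monolayer depositing Alexa488-labelled fibronectin into matrix; quantity: 10000 AH1F cells per well; probe or stimulus: fluorescent fibronectin at 24 nM final; signal: fluorescence, ex 485 nm, em 525 nm; evaluation: percent inhibition as loss of matrix-bound fibronectin fluorescence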
ERp5 inh – ERp5 (human) disulfide isomerase inhibition; Q15084; ERp5 insulin aggregation, absorbance 650 nm, 90 min; inhibition, % at 9.99 µM; 350,000 compounds, 0.05% hits;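 active = mean replicate inhibition above about 25%, with every replicate also reaching it, limit read from the data, passing the limit was not always enough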
PglD inh – blocks C. jejuni PglD acetyltransferase activity | 360,000 compounds, 0.098% hits | inhibition, % at 12.5 µM | purified PglD enzyme, DTNB colorimetric CoA detection; in the data active = inhibition above about 16%, passing the limit was not always enough
PDI inh – PDI (human) enzyme inhibition; P07237; AID 588391; 350,000 compounds, 0.052% hits; PDI insulin aggregation turbidity, A650, 90 min; inhibition, % at 10 µM;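 active = mean inhibition across replicates of 30% or more, whatever share of single replicates reach that level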
Target sequence (P07237 whole entry, looked up): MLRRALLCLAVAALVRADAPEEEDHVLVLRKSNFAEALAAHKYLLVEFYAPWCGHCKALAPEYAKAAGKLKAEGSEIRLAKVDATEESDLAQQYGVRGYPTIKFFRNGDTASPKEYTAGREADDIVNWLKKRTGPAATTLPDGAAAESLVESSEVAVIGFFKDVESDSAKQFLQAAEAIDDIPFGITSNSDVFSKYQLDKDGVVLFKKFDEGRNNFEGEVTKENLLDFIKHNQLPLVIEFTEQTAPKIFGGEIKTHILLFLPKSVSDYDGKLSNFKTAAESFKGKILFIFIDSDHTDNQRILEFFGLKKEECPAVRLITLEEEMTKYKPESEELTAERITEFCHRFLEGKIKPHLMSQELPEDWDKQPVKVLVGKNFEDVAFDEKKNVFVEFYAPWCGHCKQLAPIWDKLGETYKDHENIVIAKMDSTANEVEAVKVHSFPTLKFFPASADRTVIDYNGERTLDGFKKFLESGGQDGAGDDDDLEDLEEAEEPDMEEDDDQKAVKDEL
S100A4 inh HTS – blocks human S100A4 binding to myosin IIA peptide; P26447; AID 652163; inhibition, % at 10.7 µM; 360,000 compounds, 0.14% hits; S100A4/TAMRA-MyoIIA peptide fluorescence polarization;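 active = mean inhibition of at least 70% across replicates, with every replicate also reaching that level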
Target sequence (P26447 whole entry, looked up): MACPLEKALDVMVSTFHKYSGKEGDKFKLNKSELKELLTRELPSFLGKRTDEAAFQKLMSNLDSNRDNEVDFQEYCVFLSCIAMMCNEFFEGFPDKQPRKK
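System – human S100A4 monomer protein, biochemical binding assay · Buffer or medium – Calcium-containing HEPES buffer, pH 7.2 · Timing – 5 min between mix addition and reading · Also added – TAMRA-labelled myosin IIA heavy-chain peptide probe, 5 nM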
Hits are given with their value; . = inactive; / = no result shown; + = active, no number. Compounds with a hit are over-represented: about 0.44% of the library has one in this group of screens.

SMILES	RAD54 branch	FN deposition inh	ERp5 inh	PglD inh	PDI inh	S100A4 inh HTS
COc1ccccc1CN1[C@H](CO)[C@H]2c3ccccc3N(C(=O)c3cccnc3)C[C@H]21	.	.	.	.	/	130.1
CC(CCC(C)C(C)(C)C)[C@@H]1CC[C@H]2C3C[C@H](OS(O)(=S)=S)[C@H]4C[C@H](OS(O)(=S)=S)[C@@H](OS(O)(=S)=S)C[C@]4(C)[C@H]3CC[C@]12C (stereo partly specified) (tested in a mixture with another compound)	110	/	/	.	.	/
O=C(C[C@H]1CC[C@H](NS(=O)(=O)c2ccccc2)[C@H](CO)O1)N1CCN(c2ccccc2)CC1	/	/	.	/	/	.
C[C@H](CO)N1C[C@H](C)[C@@H](CN(C)C(=O)Nc2ccc(C(F)(F)F)cc2)Oc2ccc(NC(=O)Cn3cnnn3)cc2CC1=O	.	.	.	18	/	.
CCCC#Cc1cnc2c(c1)C(=O)N([C@@H](C)CO)C[C@H](C)[C@H](CN(C)C(=O)Nc1ccc(OC)cc1)O2	.	.	.	.	/	.
CCCNC(=O)N1CC2(CCN(CC3CC3)CC2)c2c(n(C)c3cc(OC)ccc23)[C@H]1CO	/	/	.	/	/	.
CC(=O)Nc1ccc(C=NNc2nnc(NN=Cc3ccc(NC(C)=O)cc3)c3ccccc23)cc1	/	.	.	/	.	72.0
C[C@@H]1CCCCO[C@@H](CN(C)CC2CCCCC2)[C@@H](C)CN([C@H](C)CO)C(=O)c2cc(NS(=O)(=O)c3cn(C)cn3)ccc2O1	.	/	.	.	/	133
Cc1ccccc1OCC(=O)Nc1ccc(S(=O)(=O)N2CCCC2)cc1	.	.	.	.	.	113.6
CCOc1ccc(/C=N/NC(=O)c2ccccc2C)cc1CN1CC2CC(C1)c1cccc(=O)n1C2 (stereo unspecified)	.	/	.	.	/	93.8
C[C@@H]1CN([C@H](C)CO)C(=O)c2cc(NS(=O)(=O)c3ccc(F)cc3)ccc2O[C@@H](C)CCCCO[C@@H]1CN(C)C(=O)NC1CCCCC1	.	.	.	.	/	120
C[C@@H]1CCCCO[C@@H](CN(C)S(=O)(=O)c2ccccc2)[C@@H](C)CN([C@@H](C)CO)C(=O)c2cc(NC(=O)CCCN(C)C)ccc2O1	.	.	.	.	/	151
CC1CCN(C(=O)c2[nH]cnc2C(=O)N[C@@H](C)C(=O)OCc2ccccc2)CC1	.	.	.	.	.	138.0
COCC(=O)Nc1ccc2c(c1)OC[C@H](C)N(Cc1ccncc1)C[C@H](C)[C@@H](OC)CN(C)C2=O	/	.	/	/	/	.
CC(=O)N1CCN(CC(=O)Nc2ccccc2Sc2ccc(Cl)cc2)CC1	/	.	.	/	.	.
O=C(C[C@@H]1CC[C@H](NC(=O)CC2CC2)[C@H](CO)O1)NCc1ccccc1	/	/	.	/	/	.
C[C@H](CO)N1C[C@H](C)[C@H](CN(C)S(=O)(=O)c2ccccc2)Oc2ncc(-c3cccc(C(=O)N(C)C)c3)cc2C1=O	.	.	.	.	/	.
C/C=C/c1ccc2c(c1)O[C@@H](CN(C)S(C)(=O)=O)[C@H](C)CN([C@@H](C)CO)S2(=O)=O	.	.	68.1	.	/	.
Oc1[nH]c2ccc(Br)cc2c1N=NC(=S)N1CCOCC1	.	31.3	.	.	.	.
C[C@@H]1CN([C@H](C)CO)C(=O)c2cc(NS(=O)(=O)c3ccc(Cl)cc3)ccc2O[C@@H](C)CCCCO[C@H]1CN(C)Cc1ccc(Cl)c(Cl)c1	.	.	.	.	/	102
O=C(C1CCCC1)N1CCCCN2[C@H](CO)[C@@H](c3ccc(C#CC4(O)CCCC4)cc3)[C@H]2C1	.	/	.	.	/	126.2
CN(C)C(=O)C[C@@H]1CC[C@H]2[C@@H](COC[C@H](O)CN2C(=O)C2CCCC2)O1	.	.	.	.	/	.
C[C@@H]1CN([C@@H](C)CO)C(=O)Cc2cc(NC(=O)Nc3ccc(C(F)(F)F)cc3)ccc2O[C@@H]1CN(C)Cc1ccc(Cl)c(Cl)c1	.	.	50	.	/	.
CC(=O)N1CCc2c(sc(NC(=O)C3CC3)c2-c2nc3ccccc3s2)C1	.	.	.	.	.	.
C[C@H]1CCCCO[C@H](CN(C)S(=O)(=O)c2ccc(F)cc2)[C@@H](C)CN([C@@H](C)CO)C(=O)c2cc(NS(=O)(=O)c3ccccc3)ccc2O1	.	.	.	.	/	113
SMILES	RAD54 branch	FN deposition inh	ERp5 inh	PglD inh	PDI inh	S100A4 inh HTS
Cc1nc(Nc2ccncc2)c2oc3ccccc3c2n1	/	/	.	/	.	.
C[C@@H]1O[C@@H](OC[C@@H]2O[C@H](Oc3c(-c4ccc(O)cc4)oc4cc(O)cc(O)c4c3=O)[C@@H](O)[C@H](O)[C@H]2O)[C@H](O)[C@H](O)[C@H]1O	.	.	.	.	65.3	.
C/C=C/c1cccc(-c2nc(C(=O)NC3CCC3)cc3c2[C@H](CCO)N([S@@](=O)C(C)(C)C)C3)c1	/	.	/	/	/	/
COC(=O)C1C2CC3c4[nH]c5cc(OC)ccc5c4CCN3CC2CC(OC(=O)CC(C)=O)C1OC (stereo unspecified)	/	.	.	/	.	.
O=C(C[C@H]1C=C[C@H](NC(=O)Nc2ccc(F)cc2)[C@@H](CO)O1)NCc1cccc(F)c1	.	.	/	.	/	.
CN(C)C(=O)C[C@@H]1C[C@H]2c3cc(NC(=O)C4CCOCC4)ccc3O[C@H]2[C@H](CO)O1	.	.	.	.	/	.
Cc1ccc(S(=O)(=O)N[C@H]2C=C[C@@H](CC(=O)NC3CCCCC3)O[C@@H]2CO)cc1	.	.	.	.	/	94.9
C[C@@H]1CN([C@H](C)CO)C(=O)c2c(c3ccccc3n2C)-c2ccccc2CO[C@H]1CN(C)S(=O)(=O)c1ccccc1	.	.	.	.	/	131
CO[C@@H]1CN(C)C(=O)c2ccc(NC(=O)C3CC3)cc2OC[C@@H](C)N(CCC(F)(F)F)C[C@H]1C	/	.	.	/	/	.
COCC(=O)Nc1ccc2c(c1)[C@H]1C[C@@H](CC(=O)NCc3cccnc3)O[C@H](CO)[C@H]1O2	.	/	.	.	/	.
CC1(C)c2ccccc2N2CC(=O)N(CC(N)=O)C21C (stereo unspecified)	.	.	/	.	.	118.4
CC(C)N1CCc2c(sc(NC(=O)c3cc(-c4cccs4)nc4ccccc34)c2C(N)=O)C1	78.0	/	/	.	/	/
C[C@H](CO)N1C[C@H](C)[C@H](CN(C)S(C)(=O)=O)OCCCC[C@H](C)Oc2ccc(N(C)C)cc2C1=O	.	/	.	.	/	.
COc1ccc(Cc2nnc(SCC(=O)NC3(C#N)CCCCC3)n2N)cc1	.	.	25.0	.	.	.
O=c1ccc2[n+]([O-])c3ccc(O)cc3oc-2c1	/	.	.	/	.	+
CCOC(=O)c1c(C)n(-c2ccc(C)cc2)c2ccc(OCC(O)CN3CCN(C)CC3)cc12 (stereo unspecified)	/	.	.	/	.	.
N#CC(C#N)=C1C=CC=CN1/C(=C\c1ccco1)C(=O)c1ccc(Cl)cc1	/	36	.	/	.	.
COc1ccc(C#Cc2ccc([C@H]3[C@H]4CN(C(=O)Nc5ccccc5)CCCCN4[C@H]3CO)cc2)cc1	.	/	.	.	/	119.1
